Screening results as filed in PubChem.
hERG protect: hERG (human) protection from proarrhythmic block. CHO-hERG, FluxOR thallium flux, dofetilide IC70 present. Q12809. 310,000 tested, 0.51% active. activation (rescue from dofetilide block), less the hit threshold, % at 10 µM;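 active means activation above the mean of controls blocked by dofetilide plus 5 SD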;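 further: thallium influx through hERG after potassium depolarization seen as dye fluorescence rise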
KCNK3 inh: human KCNK3 channel inhibition, primary screen; B-score at 10 µM; O14649; CHO-KCNK3 thallium flux, FluxOR fluorescence; stronger effect = lower value; 340,000 tested, 0.84% active; AID 602410;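 active means B-score under library mean minus 4 SD, starting fluorescence ratio at most library mean plus 5 SD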;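 further: more negative B-score means stronger inhibition of thallium flux through KCNK3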
Target sequence (O14649 whole entry, looked up): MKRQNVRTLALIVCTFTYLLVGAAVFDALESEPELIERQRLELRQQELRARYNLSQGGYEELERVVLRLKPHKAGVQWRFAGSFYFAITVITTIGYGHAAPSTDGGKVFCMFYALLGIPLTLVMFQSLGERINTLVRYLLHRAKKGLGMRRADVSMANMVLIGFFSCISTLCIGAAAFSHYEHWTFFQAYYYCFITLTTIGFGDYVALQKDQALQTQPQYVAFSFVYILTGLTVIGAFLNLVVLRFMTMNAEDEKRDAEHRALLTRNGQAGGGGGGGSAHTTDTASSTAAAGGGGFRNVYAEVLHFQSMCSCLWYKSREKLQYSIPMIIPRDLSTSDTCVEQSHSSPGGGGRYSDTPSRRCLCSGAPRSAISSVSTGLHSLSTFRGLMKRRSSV
KCNQ1 pot: human KCNQ1 channel potentiation or activation | P51787 | CHO-K1 KCNQ1, thallium flux FluxOR fluorescence; stronger effect = higher value | B-score at 10 µM | 310,000 tested, 0.35% active | AID 2648;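 active means fluorescence ratio B-score, a plate-corrected score, at least three library SD, with initial intensity B-score within 5 SD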
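assay system = CHO-K1 cells stably expressing KCNQ1 | medium = assay buffer, equal DMSO in all wells | timing = 37 °C overnight plating, 90-min dark dye load, 20-min compound pretreatment | measured by = kinetic FluxOR thallium fluorescence, 10-s 1-Hz baseline, 110-s post-stimulus read | measure = fluorescence change relative to baseline, converted to B score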
Kir21 block: inhibitors of mouse Kir2.1 inward-rectifier potassium channel; HEK293-Kir2.1, FluxOR thallium flux fluorescence; stronger effect = lower value; B-score at 10 µM; 310,000 tested, 0.85% active;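 active means fluorescence ratio B-score at or below minus 3 SD of library scores, with starting-brightness B-score within 2 SD, cut at about -4.2 in these data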;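 further: channel flux triggered by added potassium and thallium sulfate stimulus; B-score of peak minus minimum fluorescence over baseline after thallium stimulus; more negative B-score means stronger Kir2.1 block with less thallium influx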
KCNK9 inh: blocks the human KCNK9 two-pore domain potassium channel | Q9NPC2 | HEK293 KCNK9, FluxOR thallium flux fluorescence; stronger effect = lower value | B-score at 10 µM | 310,000 tested, 1.2% active | AID 488922;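 active means ratio B-score over 3 SD below the library mean, with starting fluorescence within 5 SD of its mean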;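 further: negative B-score means less thallium flux so channel inhibition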
KCNQ1 block: human KCNQ1 channel inhibition. CHO-K1 KCNQ1, FluxOR thallium flux fluorescence; stronger effect = higher value. AID 2642. 310,000 tested, 1.3% active. B-score at 10 µM;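 active means compounds whose thallium flux B-score, printed positive for inhibition, exceeds three library SD while starting fluorescence stays within three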;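 further: channel opened by potassium depolarization with thallium stimulus after 20 min compound exposure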
KCNK9 inh conf: human KCNK9 inhibitor confirmation; AID 492992; shares compounds with KCNK9 inh; HEK293 KCNK9 cells, FluxOR thallium flux fluorescence; inhibition, % at 10 µM; 4,900 tested, 43% active;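 active means thallium signal inhibited by more than 5 SD of the compound-free buffer control wells, on both duplicate plates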;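 further: 0% = assay buffer control wells without compound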
Kir21 sel: mouse Kir2.1 off-target activity of KCNK9 modulators. shares compounds with KCNK9 inh. Kir2.1 cells, FluxOR thallium flux fluorescence. inhibition, % at 10 µM. 4,900 tested, 4% active;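 active means thallium signal drop more than 5 SD beyond the mean of the no-compound control wells, seen in both duplicate plates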;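 further: signal is fluorescence rise after thallium addition divided by baseline fluorescence; plate controls were assay buffer only for no effect and full block by chlorpromazine control for full effect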
KCNK9 uninduced: second counter-screen for KCNK9 modulators: effect in non-induced cells. inhibition, % at 10 µM. shares compounds with KCNK9 inh. 4,900 tested, 40% active. AID 492997. non-induced KCNK9-HEK293, FluxOR thallium flux;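 active means thallium signal drop beyond 5 SD of the untreated control mean, on both duplicate plates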;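 further: plate controls were buffer only IC0 wells for no effect and SID17386958 at its maximal inhibitory level for full effect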
Numbers without * were called inactive; i = inactive; x = no result given. In the library only some 3.7% were active in any assay of this set; here they are far more common.

SMILES | hERG protect | KCNK3 inh | KCNQ1 pot | Kir21 block | KCNK9 inh | KCNQ1 block | KCNK9 inh conf | Kir21 sel | KCNK9 uninduced
Cc1cc(C(=O)O)cc(S(=O)(=O)NNC(=O)c2cccs2)c1C | -9.7 | i | i | 0.49 | i | i | x | x | x
O=S(=O)(c1cccc2nsnc12)N1CCN(C/C=C\c2ccccc2)CC1 | -11.4 | i | i | -0.5 | i | i | i | i | i
CCOC(=O)c1c(C)[nH]c(C)c1C(=O)COC(=O)COc1ccc(Cl)c(C)c1 | x | i | x | x | x | x | x | x | x
COC(=O)c1nn(-c2ccccc2)c(Cl)c1/C=N/OCc1ccc(Cl)cc1Cl | -8.0 | i | i | 1.38 | i | i | i | i | i
Brc1ccc(CSc2nnc(-c3ccccn3)n2Cc2ccco2)cc1 | -15.6 | i | i | -1.97 | -16.3* | i | 43.5%* | i | 41.0%*
Cc1noc(C)c1NC(=O)Nc1ccc2c(c1)C(=O)N([C@H](C)CO)C[C@H](C)[C@@H](CN(C)C(=O)Nc1ccc3c(c1)OCO3)O2 | x | i | x | x | x | x | x | x | x
Cc1ccc2cccc(N=Cc3c(C)[nH]n(-c4ccccc4)c3=O)c2n1 | -2.0 | i | i | -0.02 | -10* | i | 47.0%* | i | i
CC(O)CNc1nc2sc3c(c2c(=O)n1CCc1ccccc1)CCCCC3 (stereo not drawn) | -11.8 | i | i | -0.97 | i | i | i | i | i
CC(C)[C@H](NC(=O)c1ccccc1Cl)C(=O)Nc1nc(-c2ccccn2)cs1 | -8.3 | i | i | 2.13 | -9.31* | i | 42.5%* | i | 34.0%*
COc1ccc(-c2cc(C)no2)cc1S(=O)(=O)N1CCN(c2ccccc2F)CC1 | -10.9 | i | i | 1.67 | i | i | x | x | x
Cc1sc2nc(SCc3nc4ccccc4[nH]3)n(Cc3ccco3)c(=O)c2c1C | -8.8 | i | i | 1.41 | -8.25* | i | 26.5%* | i | 31.5%*
CC(C)(C)C(=O)Cn1c(=N)n(Cc2ccccc2Cl)c2ccccc21 | -8.3 | i | i | -0.28 | i | i | x | x | x
Cc1c(C(=O)CN2CCN(c3ccccc3)CC2)c2ccccc2n1C | -6.4 | i | i | 0.56 | i | i | i | i | i
CCOc1ccc(S(=O)(=O)N2CCC(C(=O)NCc3cccnc3)CC2)cc1C | -6.2 | i | i | -0.07 | i | i | x | x | x
COc1cc(OCc2ccccc2)c(C(=O)/C=C/c2ccc3c(c2)OCO3)c(OC)c1OC | -6.3 | i | i | -1.1 | -8.86* | i | i | i | 35.0%*
N#CCOC(=O)C1CSC2(c3ccc(Br)cc3)CCC(=O)N12 (stereo not drawn) | -8.8 | i | i | 0.29 | i | i | x | x | x
Cc1cccc(C)c1-n1nnnc1SCSc1nnnn1-c1c(C)cccc1C | -7.8 | i | i | 1.58 | -12.9* | i | i | i | 35.0%*
CCc1ccc(NSc2ccccc2[N+](=O)[O-])cc1 | -7.5 | i | i | -1.11 | -8.84* | i | 42.0%* | i | 28.0%*
CC(C)=Cc1c(O)nc2ccccn2c1=O | -2.5 | i | i | 1.33 | i | i | x | x | x
Cc1noc(N)c1C(=O)Nc1ccccc1F | -6.5 | i | i | 1.38 | -9.47* | i | i | i | i
CCOc1ccc(Br)cc1C1=NN(C(C)=O)C(c2ccc([N+](=O)[O-])s2)O1 (stereo not drawn) | -7.1 | -10.2* | i | 0 | -10.3* | i | 63.0%* | i | 39.5%*
CSc1ccc(CN(C)C(=O)c2cccc(S(=O)(=O)N3CCN(Cc4ccccc4)CC3)c2)cc1 | -14.5 | i | i | -1.64 | i | 9* | i | i | i
CC(C)(C)c1ccc(C(=O)Nc2ccc(Oc3cccnc3)nc2)cc1 | -5.7 | i | i | -1.1 | i | i | x | x | x
COc1ccc(OC)c(C(=O)CN2CCN(S(=O)(=O)c3ccc(Br)cc3)CC2)c1 | -8.5 | i | i | 1.3 | i | i | i | i | i
CCOC(=O)N1CCN(CC(=O)Nc2cc3c(cc2C(C)=O)OCO3)CC1 | -4.0 | i | i | -0.5 | i | i | x | x | x
SMILES | hERG protect | KCNK3 inh | KCNQ1 pot | Kir21 block | KCNK9 inh | KCNQ1 block | KCNK9 inh conf | Kir21 sel | KCNK9 uninduced
COC(=O)C1=C(N)Oc2cc(C)n(Cc3ccco3)c(=O)c2C1c1cccc(Cl)c1 (stereo not drawn) | -3.9 | i | i | -0.17 | -13.5* | i | 46.5%* | i | 45.0%*
COc1cccc(N(CC(=O)NCCSCc2ccco2)S(=O)(=O)c2ccccc2)c1 | -9.4 | i | i | 0.36 | i | i | x | x | x
COc1cc(CCC(=O)OCC(=O)N(CC(C)C)C2CCS(=O)(=O)C2)cc(OC)c1OC (stereo not drawn) | x | i | x | x | x | x | x | x | x
C=CCc1ccccc1OCC(O)CN1CCN(CCN2C(=O)c3cccc4cccc(c34)C2=O)CC1 (stereo not drawn) | -31.4 | i | i | -2.17 | i | i | i | i | i
COc1ccc(N(Cc2cc(=O)[nH]c3ccccc23)C(=O)CCl)cc1 | -7.6 | i | i | -0.17 | i | i | x | x | x
Cc1[nH]c2ccccc2c1/C=N/NC(N)=S | -11.6 | i | i | -0.04 | i | i | x | x | x
O=c1[nH]c(NNC(=S)NCc2ccccc2)nc2c1C1(CCCCC1)Cc1ccccc1-2 | -6.3 | i | i | 0.14 | i | i | 36.5%* | i | i
OCCNCc1cc(Br)ccc1OCc1ccccc1 | -6.6 | i | i | 0.02 | i | i | x | x | x
Cc1ccccc1NC(=O)CN1C(=O)S/C(=C\c2cccn2-c2cccc(C(=O)O)c2)C1=O | 0.4 | i | i | -0.11 | i | i | x | x | x
C/C(=C\c1ccccc1)CN1CCN(c2ccccc2)CC1 | -13.1 | i | i | 0.17 | i | i | i | i | i
COc1ccc(-c2nnc(NC(=O)c3ccc(S(=O)(=O)N4CCc5ccccc5C4)cc3)o2)cc1 | -1.6 | i | i | 1.56 | i | i | i | i | i
CCOC(=O)c1cnn(-c2nc(CC)nc3sc4c(c23)CCC4)c1N | -6.3 | i | i | -0.55 | -10.2* | i | 36.0%* | i | i
CCOc1ccc(CCNC(=O)CSc2ncn[nH]2)cc1OCC | -9.9 | i | i | -0.93 | i | i | x | x | x
